Source: ChEMBL document CHEMBL4513216, “Probing the Open Global Health Chemical Diversity Library for Multistage-Active Starting Points for Next-Generation Antimalarials” (ACS Infect Dis, 2020)

test: Toxicity liver stage against HepG2, at 10uM; format: cell-based; parameters: test concentration 10 uM, cell line HepG2-A16-CD81EGFP; conditions: human, HepG2-A16-CD81EGFP cells; read-out: INHIBITION
Method in brief: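 Uninfected HepG2-A16-CD81EGFP cells, 3 × 10^3 per well, 1536-well, plated on prespotted compound at 10 μM final, parasite-free screening media added to match infected plates; puromycin 10 μM positive, DMSO 0.5% negative; run in parallel with 48 h PbLuc assay at 37 °C, 5% CO2; viability by CellTiter-Glo luminescence, normalized to controls.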

| SMILES | cytotoxicity at 10 µM [%] |
| --- | --- |
| CCn1c(CN2CCCC2)nnc1C1CCN(Cc2ccncc2)CC1 | -0.384 |
| Cc1nc(CN2CCCC(CCc3ccc(F)cc3F)C2)c[nH]1 (stereo not drawn) | -9.67 |
| CCN1CCCC(O)(CNCc2ccccc2F)C1 (stereo not drawn) | -5.66 |
| CC(C)COc1ccccc1C(N)CC(C)C (stereo not drawn) | -5.27 |
| CN(C)S(=O)(=O)CCCOc1cccc(-n2ccnc2)c1 | 14 |
| CCc1nc2n(n1)CCCC2NC(=O)Nc1ccc(F)cc1C#N (stereo not drawn) | -0.802 |
| CC(C)n1cc(C(=O)NCCc2cn3ccsc3n2)cn1 | 8.67 |
| Cc1cc(-c2cnc(N3CCCC(C)C3)nc2-c2cccnc2C)on1 (stereo not drawn) | 7.85 |
| Cc1noc(C(C)C)c1C(=O)NCC(c1ccccc1)N(C)C (stereo not drawn) | -7.72 |
| COCc1ncc(CN2CCC3(CCC(=O)N(CC(C)O)C3)CC2)cn1 (stereo not drawn) | -123 |
| Cc1cc(-c2nn(C)c(Cl)c2CN2CCOC(C(=O)O)C2)no1 (stereo not drawn) | 4.04 |
| COC(=O)C(CO)NC(=O)c1cn(Cc2ccccc2F)nn1 (stereo not drawn) | -1.14 |
| O=C1CCCc2[nH]c(=O)c(C(=O)N(Cc3ccsc3)C3CC3)cc21 | -10.8 |
| O=C(Nc1ccccc1CCO)c1cccc(CN2CC[C@H](O)C2)c1 | 8.77 |
| CCOc1ccc(N(CCC#N)C(=O)c2ccc(SC)nc2)cc1 | 5.93 |
| CC(NC(=O)NCc1cccs1)c1ccc2c(c1)CCC(=O)N2 (stereo not drawn) | 5.41 |
| CCc1ccc(CN2CCc3ncnc(-c4cccnc4)c3CC2)o1 | 12.8 |
| COCCCNc1nccc(-c2c[nH][nH]c2=O)n1 | 7.46 |
| N#CCCN(Cc1ccccn1)C(=O)Nc1cccc(F)c1 | 3.43 |
| CCC(CO)N(C/C(C)=C/c1ccco1)Cc1ccccn1 (stereo not drawn) | -2.46 |
| CC(C)(Oc1ccc2c(c1)CCCC2=O)C(=O)NCc1ccco1 | -2.74 |
| Cc1ocnc1C(=O)N1CC[C@@H](O)[C@@H](O)[C@H](N2CCC(F)(F)CC2)C1 | 4.86 |
| CN(C)C(C(=O)N1CCCC1)c1ccccc1F (stereo not drawn) | 7.35 |

| SMILES | cytotoxicity at 10 µM [%] |
| --- | --- |
| Cc1ccc(C)c(C(O)CN(C)Cc2nnc3ccccn23)c1 (stereo not drawn) | -13.8 |
| O=C1NC2(CCN(Cc3ccsc3)CC2)CC1c1ccncc1 (stereo not drawn) | 4.93 |
| CC1CN(C)CCN1C(=O)c1ccn(-c2ccccc2Cl)n1 (stereo not drawn) | -6.33 |
| COc1ccc(NC(=O)c2ccccc2NCc2ncnn2C)cc1 | 2.06 |
| Cc1ccc(-c2snnc2C(=O)NCCCO)cc1 | 6.67 |
| Cc1cc(C2CCC2)nc(N(C)Cc2cnccn2)n1 | -1.86 |
| Clc1ccc(C(CNCc2ccncc2)n2cccn2)cc1 (stereo not drawn) | 6.73 |
| COc1ccccc1OCCc1nnc(NC(=O)C2CC23CCC3)s1 (stereo not drawn) | 1.26 |
| CCNc1ncc(C(=O)NCC2OCCc3ccccc32)cn1 (stereo not drawn) | -53.1 |
| Cc1cnn(CCNCC(O)COc2ccc(C#N)cc2)c1 (stereo not drawn) | -11.9 |
| Cc1nn(C)c(C)c1C1CCCN1Cc1cn2ccsc2n1 (stereo not drawn) | -51.6 |
| O=C(Cc1cccs1)N1CCOCC1c1ccccc1 (stereo not drawn) | -6.73 |
| CCCn1ccc(C(=O)N2CCC(C)CC2)n1 | -7.01 |
| OCC1(CC2CC2)CCCN(Cc2cnc(C3CCCCC3)nc2)C1 (stereo not drawn) | -9.2 |
| COc1ccc(F)c(CN2CCCC3(CCN(C(=O)CSC)C3)C2)c1 (stereo not drawn) | 0.15 |
| CC(C)OCCNC1(c2ccc(F)cc2)CCOCC1 | -4.78 |
| CN(Cc1ccccc1)c1ccc(C(F)(F)F)cn1 | 10.2 |
| Cc1cc(F)ccc1N1CCCC(Nc2nccn3cnnc23)C1=O (stereo not drawn) | -6.62 |
| CCc1nc(NS(=O)(=O)c2cc(C)cc(F)c2)no1 | 2.31 |
| CCc1nc(CN(C)Cc2nc(-c3ccccc3Cl)oc2C)no1 | -8.83 |
| Cc1nc(CN2CCCC(CCc3ccccc3C(F)(F)F)C2)co1 (stereo not drawn) | 0.663 |
| CC(C)=CCCC1(C)C=Cc2c(cc(C)n(CC(=O)O)c2=O)O1 (stereo not drawn) | -2.72 |
| CC(=O)NCc1nnc2n1CCN(Cc1cccs1)C2 | -149 |

| SMILES | cytotoxicity at 10 µM [%] |
| --- | --- |
| CCN(c1ccc(C(=O)N2CCC(C)CC2)cc1)S(=O)(=O)CC | 7.36 |
| Cc1c[nH]c(CN(C)C(C(=O)O)c2c(F)cccc2Cl)n1 (stereo not drawn) | -41.7 |
| Cc1nnc2n1CCN(Cc1ccc3c(c1)OCCO3)C2 | -8.95 |
| Cn1cnc(S(=O)(=O)NCC2CCN(C(=O)Oc3ccccc3)CC2)c1 | -11.1 |
| COCC1CCCN(C(=O)c2ccc(N(C)Cc3cnn(C)c3)nc2)C1 (stereo not drawn) | -3.97 |
| Oc1cccc2ccc(CN3CCC4(CCNCC4)C3)nc12 | -6.19 |
| Cc1nnc2n1CCN(Cc1c(Cl)ccc3cccnc13)C2 | 8.25 |
| c1csc(N2CCCN(Cc3nc(C4CC4)no3)CC2)n1 | -9.68 |
| Cc1occc1C(=O)N1CC[C@H]2C[C@@H](c3nnc(C4CC4)o3)O[C@@H]2C1 | -111 |
| CCNc1cc2c(nn1)CCN(C(=O)c1cc3ccccc3o1)C2 | 3.88 |
| COc1ccc(C(C)N2CCC(C(=O)NC3CC3)CC2)cc1Cl (stereo not drawn) | -50.6 |
| CCn1ccc(C(=O)N(C)Cc2cnn(-c3cccc(OC)c3)c2)n1 | 6.26 |
| CN(CCO)C1CCN(c2ncc3c(n2)CCN3c2ccccc2)CC1 | -2.3 |
| CN(C)S(=O)(=O)Nc1ccc(Oc2ccc3c(c2)OCO3)cc1 | 1.43 |
| CN(C)Cc1cccc(C(=O)N2CCCC(n3cncn3)C2)c1 (stereo not drawn) | -5.87 |
| c1nc2c(c(N3CCOCC3)n1)CCNCC2 | -2.36 |
| COCCN(C(=O)c1cnccn1)c1nc2c(s1)CCc1c-2cnn1C | -24.3 |
| CC(C)C(C(=O)N1CCCN(c2cccnn2)CC1)n1cncn1 (stereo not drawn) | -20.7 |
| c1cnc(NC2COC3(CCN(Cc4cccs4)CC3)C2)nc1 (stereo not drawn) | 0.603 |
| CC(C)CN(Cc1ccccn1)Cc1ccccc1OCC(=O)O | -12.7 |
| c1csc(CCN2CCCC2c2noc(C3CC3)n2)c1 (stereo not drawn) | 9.15 |
| CN(Cc1ccc(C2CC(=O)Nc3n[nH]cc32)o1)S(C)(=O)=O (stereo not drawn) | -13.8 |
| O=C(NC[C@@H]1C[C@@H]2CN(C(=O)CO)C[C@H]2O1)c1ccsc1 | -96.5 |

| SMILES | cytotoxicity at 10 µM [%] |
| --- | --- |
| CN1CC2(CCN(CC3CC3)CC2)COc2ccccc2S1(=O)=O | -0.697 |
| CCOc1ccccc1C(=O)Nc1cccc(C[S+](C)[O-])c1C (stereo not drawn) | -4.35 |
| CCc1nc(CN2CCCN(C(=O)c3c(C)noc3C)CC2)cs1 | 1.74 |
| Fc1ccccc1C(CNc1ccncn1)N1CCCC1 (stereo not drawn) | 2.84 |
| COCC(=O)N1CCN(Cc2nnc(C(C)(C)C)o2)CC1 | 7.66 |
| CCN(CC)C(=O)CCNC(=O)Cc1nc(-c2ccco2)oc1C | 26.8 |
| Cn1cc(CN2CCOC(c3cccc(-c4cncnc4)n3)C2)cn1 (stereo not drawn) | 4.74 |
| O=C(CN1CCNC1=O)NCc1ccc2sccc2c1 | 5.05 |
| Cn1cccc1C(=O)NCc1cn2c(n1)CN(CC1CCOC1)CC2 (stereo not drawn) | -99.7 |
| C1CCC(NC2CCCN(Cc3noc(C4CC4)n3)C2)C1 (stereo not drawn) | -5.05 |
| O=C(c1cnc(-c2ccccc2)s1)N1CCOC2(CCCC2)C1 | -1.52 |
| CC(c1ccccn1)N(C)Cc1ccc(CCC(C)(C)O)cc1 (stereo not drawn) | 1.82 |
| Cc1cccc(S(=O)(=O)N2Cc3nccn3CC(CN(C)C)C2)c1 (stereo not drawn) | -105 |
| CC(=O)N(C)Cc1nn(C)c2c1CN(Cc1ccsc1)C2 | -134 |
| COc1cc(N2CC[C@@H](O)[C@@H]2Cc2ccncc2)ncn1 | -84.5 |
| Cc1cc(C)c2nc(CNC3CCNC3=O)cc(O)c2c1 (stereo not drawn) | 5.92 |
| COc1ncnc2c1CCN(c1cc(C(F)(F)F)ncn1)CC2 | -1.42 |
| CCS(=O)(=O)N1CCc2c(cccc2NC(=O)NCCO)C1 | -7.47 |
| CN(C)c1ncc(I)c(C2CCCCN2S(C)(=O)=O)n1 (stereo not drawn) | 5.09 |
| Cc1cc(C)nc(CN(C)C(=O)c2ccccc2C2CCNC2)c1 (stereo not drawn) | 1.64 |
| COCCN(Cc1ccoc1)S(=O)(=O)c1ccc(F)c(Cl)c1 | -7.93 |
| Cc1cncc(C2CCCN(C(=O)c3cnco3)C2)n1 (stereo not drawn) | -6.94 |
| COc1cccc(-c2cnc3n2CCC32CCN(C(C)=O)CC2)c1 | -2.05 |

| SMILES | cytotoxicity at 10 µM [%] |
| --- | --- |
| c1ccc2oc(N3CCC(c4nncn4C4CC4)CC3)nc2c1 | 12.7 |
| COC(=O)c1cccc(S(=O)(=O)NC(=O)c2cccc(OC)c2OC)c1 | 12.2 |
| Cc1cc(N2CCN(c3nc4ccccc4cc3CO)CC2)nc(C)n1 | 7.86 |
| Cc1cc(C)n(C2CCN(c3ncnc4sc5c(c34)CCNC5)C2)n1 (stereo not drawn) | 17.3 |
| CCOCCCNC(=O)c1cc(C)nc(N2CCCC2)n1 | 1.11 |
| COc1ccc(C)cc1-n1ccc(C(=O)NCC2CCCOC2)n1 (stereo not drawn) | -2.51 |
| CN(C)CC1CN(Cc2coc(-c3cccc(F)c3)n2)CCO1 (stereo not drawn) | -17.2 |
| Cc1ccc(S(=O)(=O)NC[C@H]2OC[C@@H](NCc3ccccc3)[C@@H]2O)cc1 | -1.73 |
| O=C(NCc1ccco1)[C@@H]1COC[C@H]2CN(c3ncc(F)cn3)C[C@H]21 | -5.67 |
| CCCN1C(=O)[C@@H]2[C@@H](CCN2C(=O)COC)N(Cc2cccs2)C1=O | 0.121 |
| Cc1cnn(CC2CCCN2c2ncnc3c2CCC3)c1 (stereo not drawn) | 7.84 |
| O=C1CC2(CCN(Cc3ccc4cccc(O)c4n3)CC2)CN1 | -15.3 |
| O=C(CCOc1ccccc1F)N1CCCC1Cn1cccn1 (stereo not drawn) | -3.71 |
| Cc1cnc2n(c1=O)CC(C(=O)NCc1ccccc1Cl)CS2 (stereo not drawn) | -1.74 |
| Cc1ccc(-c2cc(CN3CCc4cncnc4C3)on2)cc1 | 4.96 |
| CC(C)CCc1noc(CN2CCCN(C(=O)c3ccco3)CC2)n1 | -7.06 |
| CCc1nnc2n1CCN(C(C(N)=O)c1ccc(F)cc1)C2 (stereo not drawn) | -8.13 |
| O=C(c1ccn[nH]1)N1CCCC(n2cncn2)C1 (stereo not drawn) | 1.56 |
| CCN(CC)C(C)CNC(=O)c1cccnc1Oc1cccnc1 (stereo not drawn) | -2.09 |
| CCc1nsc(N2CCC3(CC2)OCCO3)n1 | 2.24 |
| CCOC(=O)c1ccc(NC(=O)c2cc3c([nH]c2=O)CCCC3)cc1 | 9.13 |
